Assay outcomes as filed in PubChem BioAssay.
SENP6 inh = SENP6 protease inhibitors, primary screen, biochemical, luminescence, uHTS | Sentrin-specific protease 6 (Homo sapiens), Q9GZR1 | Recombinant SENP6 catalytic domain, aminoluciferin luminescence | inhibition, % at 10 µM | 330,000 compounds, 1.8% hits | AID 2599, 2010;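 active means inhibition above about 50% at the single tested dose, limit read from the data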
SENP8 block-1 = human SENP8 protease inhibitors, primary screen, biochemical, fluorescence, Nedd8 protein substrate, uHTS | Sentrin-specific protease 8 (Homo sapiens), Q96LD8 | inhibition, % at 20 µM | 360,000 compounds, 0.64% hits | recombinant SENP8; in the data active means inhibition mostly above about 40%, no sharp cut-off; inactive means mostly below about 27%
UCH37 DUB inh = inhibitors of human UCH37 deubiquitinase, primary screen, biochemical, Ub-AMC cleavage, fluorescence. 330,000 compounds, 0.33% hits. Ubiquitin carboxyl-terminal hydrolase isozyme L5 (Homo sapiens), Q9Y5K5. inhibition, % (no concentration beside the values). purified proteasome/UCH37. AID 588478, 2011;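 active means mean inhibition over replicate wells above about 20%, limit read from the data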
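Schedule: 30 min plus 25 min, room temperature / Material: human UCH37 within purified proteasomes / Technique: AMC fluorescence intensity at 355/460 nm / Buffer or medium: pH 7.4 Tris-HCl (50 mM) with ovalbumin, ATP-MgCl2, DTT / Controls: wells without proteasome as full block, compound-free enzyme plus substrate as uninhibited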
SENP8 block-2 = SENP8 protease inhibitors, primary screen, biochemical, luminescence; Sentrin-specific protease 8 (Homo sapiens), Q96LD8; purified SENP8, Z-RLRGG-aminoluciferin cleavage; inhibition, % at 10 µM; 330,000 compounds, 1.2% hits; AID 2540, 2010; in the data active means inhibition above about 50%
SENP7 inh = SENP7 protease inhibitors, primary screen, biochemical, luminescence, uHTS; Sentrin-specific protease 7 (Homo sapiens), Q9BQF6; recombinant SENP7, Z-RLRGG-aminoluciferin luminescence, 40 min; inhibition, % at 5 µM; 330,000 compounds, 1.5% hits;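 active means inhibition above about 50% at the single test dose, limit read from the data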
Target sequence (Q9BQF6 706-1050 limits assumed): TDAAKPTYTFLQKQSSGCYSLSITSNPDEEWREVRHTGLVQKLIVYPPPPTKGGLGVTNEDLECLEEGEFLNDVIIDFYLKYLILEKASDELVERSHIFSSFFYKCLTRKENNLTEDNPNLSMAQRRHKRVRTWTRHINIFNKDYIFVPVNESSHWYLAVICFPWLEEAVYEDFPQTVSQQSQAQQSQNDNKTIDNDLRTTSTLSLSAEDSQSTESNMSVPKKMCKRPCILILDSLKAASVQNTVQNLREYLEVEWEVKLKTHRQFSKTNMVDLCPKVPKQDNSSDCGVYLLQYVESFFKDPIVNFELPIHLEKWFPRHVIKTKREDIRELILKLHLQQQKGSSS
SENP1 FRET inh = human SENP1 catalytic domain inhibitors, primary screen, biochemical, FRET, uHTS; Sentrin-specific protease 1 (Homo sapiens), Q9P0U3; recombinant SENP1 catalytic domain, CyPet-SUMO1-YPet FRET cleavage; inhibition, % at 10 µM; 360,000 compounds, 0.21% hits; AID 624204, 2012;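 active means inhibition at least 30% at 10 µM, raw YFP signal under a set limit, fluorescence ratio 0.5 to 1.5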
Target sequence (Q9P0U3 419-644 limits assumed): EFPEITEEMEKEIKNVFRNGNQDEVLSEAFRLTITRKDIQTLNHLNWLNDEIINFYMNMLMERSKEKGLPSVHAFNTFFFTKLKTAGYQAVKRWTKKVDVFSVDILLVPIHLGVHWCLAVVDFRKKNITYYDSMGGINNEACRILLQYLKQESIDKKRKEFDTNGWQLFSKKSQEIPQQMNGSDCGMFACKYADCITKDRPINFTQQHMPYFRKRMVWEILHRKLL
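System: Recombinant human SENP1 catalytic domain, His6-tagged | Incubation: Enzyme reaction for 50 min at room temperature, dark | Medium: Tris pH 8 with BME, BSA, NP40 and catalase | Also added: 25 nM SUMO1 FRET substrate | Compound: 10 µM single point, 0.5% DMSO | Measured by: FRET fluorescence in CFP and YFP emission channels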
SENP1 conf = human SENP1 catalytic domain inhibitors, confirmation, biochemical, FRET endpoint, single concentration; shares compounds with SENP1 FRET inh; recombinant SENP1, CyPet-SUMO1-YPet FRET cleavage; inhibition, % at 10 µM; 520 compounds, 34% hits; in the data active means inhibition mostly above about 35%, no sharp cut-off; inactive means mostly below about 32%
SENP1 kinetic = human SENP1 catalytic domain inhibitors, confirmation, biochemical, kinetic FRET, single concentration; shares compounds with SENP1 FRET inh; recombinant SENP1, CyPet-SUMO1-YPet FRET kinetic cleavage; inhibition, % at 10 µM; 520 compounds, 26% hits; AID 651690, 2012; in the data active means inhibition mostly above about 32%, no sharp cut-off; inactive means mostly below about 29%
Of the large screens only hits and unclear results are named; the others gave an inactive call (follow-up assays come after a bar, where shown). Sampled rows, rich in hits. Any-hit rate of the full collection: about 2.6%.

COc1cc(SC#N)ccc1N=Cc1c(C)[nH]n(-c2ccc(C)cc2C)c1=O	SENP1 FRET inh 67 | SENP1 conf 38 | SENP1 kinetic 34
CC(=NNC(=O)CCc1c(C)n[nH]c1C)c1cccc([N+](=O)[O-])c1	none (no result: SENP6 inh, SENP8 block-1, SENP8 block-2, SENP7 inh, SENP1 FRET inh)
COc1ccccc1/C=C\C=Nn1c(-c2ccc(Cl)cc2)n[nH]c1=S	none (no result: SENP6 inh, SENP8 block-1, SENP8 block-2, SENP7 inh, SENP1 FRET inh)
Cc1ccc(NC(=S)NC(=NS(=O)(=O)c2ccccc2)c2ccccc2)cc1	none (no result: SENP6 inh, SENP8 block-1, SENP8 block-2, SENP7 inh, SENP1 FRET inh)
Cc1cccc(C(=O)NN2C(=O)C3C(c4ccccc4)C=CC(c4ccccc4)C3C2=O)c1 (stereo not drawn)	SENP1 FRET inh 64 | SENP1 conf inactive | SENP1 kinetic inactive
Nc1nnc(CC(=O)NN=Cc2ccc(-c3ccc(F)cc3)o2)s1	none (no result: SENP6 inh, SENP8 block-1, SENP8 block-2, SENP7 inh, SENP1 FRET inh)
Cc1ccccc1NC(=O)c1c(C)[nH]c(=S)c(C#N)c1-c1ccc(Cl)cc1	SENP1 FRET inh 50 | SENP1 conf inactive | SENP1 kinetic inactive
Cc1ccc(S(=O)(=O)/N=C2/C=C(C3C(=O)CC(C)(C)CC3=O)C(=O)c3ccccc32)cc1	none (no result: UCH37 DUB inh)
CCCC[n+]1ccn(-c2nc3ccccc3nc2[N-]S(=O)(=O)c2ccc(Br)cc2)c1	none
CCOC(=O)c1sc2cc([N+](=O)[O-])cc(SCC(=O)OC)c2c1N	SENP1 FRET inh 66 | SENP1 conf inactive | SENP1 kinetic inactive
N/C(=N\OC(=O)c1ccco1)c1cccc([N+](=O)[O-])c1	none (no result: UCH37 DUB inh)
O=C(NCCO)c1ccc2c3n(nc2c1)-c1ccc(Cl)cc1CO3	none
COc1ccc(S(=O)(=O)Oc2ccc3ccccc3c2)cc1	none
Cc1[nH]c(=S)c(C#N)c(-c2ccccc2)c1C(=O)Nc1ccccc1	SENP1 FRET inh 55 | SENP1 conf inactive | SENP1 kinetic inactive
COc1ccc2c(C)cc(SCC(=O)N3CCOCC3)nc2c1	SENP1 FRET inh 67 | SENP1 conf 50 | SENP1 kinetic 36
COC(=O)C1CC(O)CN1C(=O)Nc1ccccc1 (stereo not drawn)	SENP1 FRET inh 30 | SENP1 conf inactive | SENP1 kinetic inactive
O=C(ON=C1CCSc2ccccc21)c1ccc(F)cc1	none (no result: SENP6 inh, SENP8 block-1, SENP8 block-2, SENP7 inh, SENP1 FRET inh)
O=C1C2=C(SCCS2)C(=O)N1CCCO	SENP1 FRET inh 54 (no result: UCH37 DUB inh) | SENP1 conf 48 | SENP1 kinetic inactive
CC(=NNC(=O)c1ccc2c(c1)OCCO2)c1ccc([N+](=O)[O-])cc1	none (no result: SENP6 inh, SENP8 block-1, SENP8 block-2, SENP7 inh, SENP1 FRET inh)
COC(=O)C(=NNc1ccc(Cl)cc1)Sc1nnc(-c2ccc(OC)cc2)n1C	none (no result: SENP6 inh, SENP8 block-1, SENP8 block-2, SENP7 inh, SENP1 FRET inh)
COc1ccc2c(c1)c1nc3ccccc3nc1n2Cc1ccc(OC(C)C)c(OC)c1	SENP1 FRET inh 35 | SENP1 conf 47 | SENP1 kinetic 34
NC(=O)N/N=C/c1ccc(N2CCOCC2)s1	SENP1 FRET inh 47 (no result: UCH37 DUB inh) | SENP1 conf 75 | SENP1 kinetic 52
N#Cc1c(C(F)(F)F)cc(-c2ccc(F)cc2)nc1SCC(=O)O	none
CCN(CC)c1nc2cc(C)ccc2cc1/C=C(\C#N)C(N)=O	SENP1 FRET inh 79 | SENP1 conf 58 | SENP1 kinetic inactive
NC(=O)CCCn1c(C(=O)c2cc(Cl)c(N)c(Cl)c2)c2ccc([N+](=O)[O-])cc2[n+]1[O-]	SENP1 FRET inh 30 | SENP1 conf inactive | SENP1 kinetic inactive
Cn1c2ccccc2c2cc(C(=O)OCC(=O)N3CC(=O)Nc4ccccc43)sc21	SENP1 FRET inh 35 | SENP1 conf inactive | SENP1 kinetic inactive
COc1ccc2c(c1)c1nc3ccccc3nc1n2CCn1c(=O)oc2ccccc21	SENP1 FRET inh 54 | SENP1 conf 131 | SENP1 kinetic 83
